From PubChem BioAssay
OX1R antag-1: antagonists of human orexin 1 receptor. O43613. CHO/OX1R cells, Fluo-8 calcium fluorescence, orexin A. inhibition, % at 5 µM. 0.43% of 330,000 active. AID 434989;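 active = inhibition above its plate's threshold, mean inhibition of all tested compounds on the plate plus 3 SD, cut at about 37% in these data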;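 note: 0% = orexin A challenge wells and 100% = SB-334867-A antagonist wells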
TAAR1 ag: human TAAR1 agonism. Q96RJ0. CHO RD-HGA16 TAAR1, Fluo-8 calcium fluorescence; vehicle wells 0%, saturating PEA agonist 100%. activation, % at 3 µM. 0.99% of 360,000 active. AID 624467;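 active = activation above the mean activation of all test compounds in the run plus 3 SD, cut at about 38% in these data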
Target sequence (Q96RJ0 whole entry, looked up): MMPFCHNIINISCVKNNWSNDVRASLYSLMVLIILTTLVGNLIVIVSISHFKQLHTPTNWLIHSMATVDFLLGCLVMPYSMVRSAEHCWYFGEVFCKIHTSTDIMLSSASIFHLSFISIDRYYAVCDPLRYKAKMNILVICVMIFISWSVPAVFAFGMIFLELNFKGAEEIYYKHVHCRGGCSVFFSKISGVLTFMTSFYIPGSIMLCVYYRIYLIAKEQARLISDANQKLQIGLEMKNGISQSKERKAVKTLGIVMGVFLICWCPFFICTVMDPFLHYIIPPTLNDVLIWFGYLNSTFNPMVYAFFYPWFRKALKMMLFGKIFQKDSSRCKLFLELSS
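Benchmarks: low control DMSO, high control PEA (EC100); System: CHO RD-HGA16 cells carrying human TAAR1 plus Gα16; Detection: Fluo-8 fluorescence, 5 s baseline then 140 s kinetic read; Schedule: 17-24 h plating, Fluo-8 75 min 37 °C, 30 min RT; Read-out basis: % activation from peak over basal fluorescence ratio, DMSO-to-PEA scaled.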
OX1R antag-2: antagonists of human orexin 1 receptor (OX1R) | O43613 | OX1R-expressing cells, FRET antagonist read-out | inhibition, % at 6.6 µM | 1.8% of 330,000 active; in the data active = inhibition mostly above about 38%, no sharp cut-off; inactive = mostly below about 40%;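 note: 0% = agonist challenge alone and 100% = reference antagonist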
CHO parental Ca: counter-screen for OX1R antagonists: effect in parental CHO cells | 0.63% of 330,000 active | parental CHO-K1, ATP-induced calcium, Fluo-8 fluorescence | inhibition, % at 5.6 µM;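 active = inhibition above that plate's mean sample inhibition plus 3 SD, cut at about 26% in these data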;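 note: 0% = ATP-challenged DMSO wells and 100% = DMSO wells without ATP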
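material = parental CHO cells | also added = ATP as calcium-mobilizing challenge | dosing = single point at 5.6 µM | detection = intracellular calcium via Fluo-8 no-wash fluorescent dye | read-out = % inhibition | benchmarks = low control ATP plus DMSO, high control DMSO only | repeats = one well per compound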
GPR7 antag: human neuropeptides B/W receptor 1 antagonism; P48145; GPR7-expressing cells, fluorescence antagonist assay; inhibition, % at 4.4 µM; 1.1% of 290,000 active; AID 1861; in the data active = inhibition above about 16%, passing the limit was not always enough;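 note: cells stimulated with the agonist NPW; 0% = agonist with vehicle and 100% = vehicle without agonist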
Target sequence (P48145 whole entry, looked up): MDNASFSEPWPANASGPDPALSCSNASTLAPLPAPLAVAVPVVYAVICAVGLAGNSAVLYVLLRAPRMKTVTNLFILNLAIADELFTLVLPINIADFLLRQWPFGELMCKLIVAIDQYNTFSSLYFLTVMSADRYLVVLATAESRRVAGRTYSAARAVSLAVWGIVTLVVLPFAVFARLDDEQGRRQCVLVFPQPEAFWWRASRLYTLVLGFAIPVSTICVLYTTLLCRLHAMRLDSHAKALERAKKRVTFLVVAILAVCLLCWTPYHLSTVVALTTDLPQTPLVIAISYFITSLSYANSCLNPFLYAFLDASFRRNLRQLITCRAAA
TAAR1 antag: antagonists of human TAAR1 | AID 624466 | CHO RD-HGA16 TAAR1, Fluo-8 calcium fluorescence, antagonist | inhibition, % at 3 µM | 1.5% of 360,000 active;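 active = inhibition above a per-plate cutoff, the mean inhibition of test compounds on that plate plus 3 SD, cut at about 49% in these data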;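 note: 0% = DMSO plus EC80 beta-PEA response and 100% = DMSO alone without agonist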
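Material: CHO RD-HGA16 cells bearing hTAAR1; compound dosing: one-point dosing, 3 µM nominal final; schedule: dye loading 75 min at 37 °C, then 30 min room temperature; measured by: calcium fluorescence with Fluo-8; control set: vehicle and agonist controls; replication: n of 1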
OX1R Fluo8 conf: confirmation of human orexin 1 receptor antagonists. AID 492963. inhibition, % at 5 µM. shares compounds with OX1R antag-1. CHO/OX1R cells, orexin A calcium Fluo-8 fluorescence. 38% of 1,100 active; in the data active = inhibition above about 29%;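 note: 0% = agonist challenge alone and 100% = reference antagonist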
CHO Ca counter: counter-screen: parental CHO calcium response change, triplicate; 9.3% of 1,100 active; parental CHO-K1, ATP-induced calcium, Fluo-8 fluorescence; inhibition, % at 5.6 µM; shares compounds with OX1R antag-1;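 active = inhibition above a per-plate limit, the mean inhibition of that plate's test compounds plus 3 SD, cut at about 25% in these data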;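 note: 0% = ATP challenge with DMSO and 100% = DMSO without ATP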
OX1R HTRF confirm: confirmation of human orexin 1 receptor antagonists, HTRF format; OX1R-expressing cells, HTRF antagonist assay; 49% of 1,800 active; shares compounds with OX1R antag-2; inhibition, % at 6.6 µM; AID 492964; in the data active = inhibition above about 55%;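 note: CHO cells expressing OX1R stimulated with orexin A at about EC80; 0% = agonist challenge alone and 100% = reference antagonist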
CHO-K1 HTRF cnt: counter-screen: parental CHO-K1 HTRF response; AID 493232; parental CHO-K1 cells, HTRF counterscreen; 48% of 1,800 active; inhibition, % at 6.6 µM; shares compounds with OX1R antag-2; in the data active = inhibition above about 17%;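 note: 0% = agonist challenge with vehicle and 100% = vehicle alone without agonist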
* marks the source's active call; other numbers are inactive results; · = no result given. In the library only some 4.6% were active in any assay of this set; here they are far more common.

SMILES	OX1R antag-1	TAAR1 ag	OX1R antag-2	CHO parental Ca	GPR7 antag	TAAR1 antag	OX1R Fluo8 conf	CHO Ca counter	OX1R HTRF confirm	CHO-K1 HTRF cnt
Cc1cc(CN(C)C(=O)C2CCC(=O)N(CCc3ccccc3)C2)n[nH]1 (configuration not stated)	·	1	·	·	6	-1	·	·	·	·
O=C(Nc1ccc2c(c1)N(S(=O)(=O)c1cccs1)CCC2)c1c(F)cccc1F	20	2	69*	-3	·	-41	37*	1	66*	3
COc1cccc(NC(=O)CN(C)C(=O)c2cc(-c3ccco3)nc3ccccc23)c1	-24	13	35	-16	·	48	·	·	·	·
O=C(CNc1cccc(S(=O)(=O)N2CCCC2)c1)Nc1ccc(C(F)(F)F)cc1	25	19	20	20	·	18	4	12	·	·
COc1ccc(/C=C2\Oc3ccccc3C2=O)cc1	1	13	22	-10	·	0	·	·	·	·
CC(=C/c1ccccc1)/C=C1/SC(N2CCOCC2)=NC1=O	85*	6	108*	-5	-2	35	80*	3	101*	-2
O=C(C1CCCN1S(=O)(=O)c1cccc2cccnc12)N1CCn2c1nc1ccccc12 (configuration not stated)	45*	·	96*	-6	-9	·	53*	-5	90*	2
CCSc1nnc(NC(=O)c2ccc3ccccc3n2)s1	79*	0	94*	-1	8	-6	43*	-2	92*	7
Cc1cccc2cc(C#N)c(NCCNS(=O)(=O)c3ccc4c(c3)OCCO4)nc12	34	16	73*	-2	1	10	32*	-5	64*	5
CC(=O)Nc1cccc(-c2cc(NC=O)c3ncc(-c4cccc(C(C)=O)c4)n3c2)c1	·	7	·	·	·	26	·	·	·	·
COc1ccc(N(CC(=O)NC(C)c2ccccc2)S(=O)(=O)c2c(C)noc2C)cc1 (configuration not stated)	44	-2	67*	-23	-13	-10	18	-10	66*	-3
COc1ccc(/C=C/C(=O)OCC(=O)c2c(C)[nH]c3ccccc23)cc1OC	49*	2	76*	-15	5	-7	44*	-10	80*	3
CCO[C@@H]1OC(C(=O)O)=C[C@H](C)[C@H]1CCCO	2	3	4	-1	-11	-4	·	·	·	·
COc1ccc(/C=C2\N=C(C)OC2=O)cc1OC(C)=O	·	0	·	·	-13	8	·	·	·	·
Fc1cccc2sc(Nc3nc4cc5c(cc4s3)OCO5)nc12	41*	2	76*	-12	-6	39	22	0	59*	6
CCOc1ccc2nc(N3CCCC(C(=O)NCC4CCCO4)C3)sc2c1 (configuration not stated)	-17	5	26	-8	5	-10	·	·	·	·
CCN1C(=O)c2cccc3c(S(=O)(=O)NCCc4c[nH]c5ccccc45)ccc1c23	38	19	81*	-18	-2	19	32*	2	72*	2
CC(C)C(NS(=O)(=O)c1cccc2nsnc12)C(=O)N1CCn2c1nc1ccccc12 (configuration not stated)	27	0	134*	-14	-6	13	19	-9	92*	16
Cc1cccc(Nc2nnc(SCC(=O)c3ccc(Br)s3)s2)c1C	-31	0	19	-17	-7	-3	·	·	·	·
Cc1ccc(N(CC(=O)NCCc2ccc(Cl)cc2)S(=O)(=O)c2c(C)noc2C)cc1	34	-1	49*	-32	-1	0	60*	-16	86*	3
COc1ccc(C(=O)CCC(C)(C)[N+](=O)[O-])cc1OC	2	1	24	-9	-12	-1	·	·	·	·
COc1cccc(-c2cc(C(=O)Nc3ccccc3SC)no2)c1	76*	12	60*	-18	-6	14	71*	-7	95*	13
COc1cccc(C(=O)Nc2cc([N+](=O)[O-])ccc2N2CCN(C)CC2)c1	-19	8	16	-8	20	-8	·	·	·	·
O=C(COc1ccccc1F)Nc1cc(S(=O)(=O)Nc2cccc(Cl)c2)ccc1O	75*	1	40*	-22	·	8	42*	-13	61*	9
CCOc1ccccc1NC(=O)C1CCCN1S(=O)(=O)c1ccccc1C(F)(F)F (configuration not stated)	76*	-1	79*	-21	·	-2	39*	-16	85*	-4
SMILES	OX1R antag-1	TAAR1 ag	OX1R antag-2	CHO parental Ca	GPR7 antag	TAAR1 antag	OX1R Fluo8 conf	CHO Ca counter	OX1R HTRF confirm	CHO-K1 HTRF cnt
CN(C(=O)CSc1n[nH]c(-c2cccs2)n1)C1CCS(=O)(=O)C1 (configuration not stated)	0	4	10	-4	·	-34	·	·	·	·
CC(Sc1ccc(Cl)cc1)C(=O)NNC(=O)c1ccccc1O (configuration not stated)	30	0	66*	-11	-8	-3	32*	-5	75*	2
CC(C)(O)c1cc2ccc(C#Cc3ccsc3)cc2c(=O)o1	60*	3	71*	-18	·	7	36*	-10	83*	-4
CCc1ccc(/C=C2/Sc3ccccc3N(CC(=O)NCC3CCCO3)C2=O)cc1 (configuration not stated)	84*	0	95*	13	8	42	45*	-14	87*	5
O=c1c2ccccc2oc2cc(-c3ccc4cc[nH]c4c3)ccc12	75*	6	80*	-27	·	2	22	-8	78*	2
Cc1ccc(NC(=O)CN(C)C(=O)c2cc(-c3ccco3)nc3ccccc23)cc1	-11	11	6	-27	·	1	·	·	·	·
CCOc1ccccc1C(=O)Nc1cc(OC)ccc1OC	61*	2	68*	-2	-10	16	3	-17	89*	-3
O=C(Nc1cccc(S(=O)(=O)NCc2ccco2)c1)c1cc(-c2ccccc2)nc2ccccc12	46*	17	78*	-5	-6	59*	41*	-6	74*	7
Cc1nc2c(C(=O)NCc3ccccc3Cl)c[nH]n2c(=O)c1Cl	-9	4	14	-10	24	-28	·	·	·	·
